According to the RNAGym collection of RNA variant scans (doi:10.1126/science.aae0568):
This sample holds only a part of the variants without activity.

B1: tRNA (parent)
chain: GUUCCGUUGGCGUAAUGGUAACGCGUCUCCCUCCUAAGGAGAAGACUGCGGGUUCGAGUCCCGUACGGAACG

Variants of: B1
Assay: yeast fitness relative to wild type (ratio to wild type); higher = fitter; tRNA-Arg(CCU), competitive growth, 37 C, YPD
Outline: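 A pool of Saccharomyces cerevisiae strains, each with a tRNA-Arg(CCU) gene variant at the native genomic locus, was competed in YPD at 37°C for 24 hours across six parallel replicates. The variants had been chemically synthesised at a 3% per-site mutation rate over 69 sites, and gene amplicons before and after competition were read by 100-nucleotide paired-end sequencing. Darwinian fitness relative to wild type rested on changes in genotype frequencies. Genotypes required ≥ 100 starting reads, and estimates < 0.5 were set to 0.5.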
U8A A21G A36G gave a yeast fitness of 0.65.
For U7G C11G C34U A40G G41A, the yeast fitness was at most 0.5.
Variant U8A A14G C24G A65C has a yeast fitness of at most 0.5.
Work on U8A A15U C61U yielded a yeast fitness of at most 0.5.
U7G G44A C61U gave a yeast fitness of 0.689.
Work on U7G G23C U54A A57C A70U yielded a yeast fitness of at most 0.5.
Work on U7C G51A C62G A65G yielded a yeast fitness of at most 0.5.
Work on U7G G9A A43C yielded a yeast fitness of 0.515.
With U7G C27U C33U C66U the yeast fitness was at most 0.5.
Variant U8A C66A G68C has a yeast fitness of at most 0.5.
U7G A14U gave a yeast fitness of 0.675.
In the case of U8A A20C C31A A57C C66A A69U, the yeast fitness is reported as at most 0.5.
In the case of U8A C30G U59A, the yeast fitness is reported as at most 0.5.
Work on U7C G48C C62U yielded a yeast fitness of 0.548.
With U8A C30A A37G C46U A57C the yeast fitness was 0.579.
Variant U7G C33U A42C A43C C49U A69U has a yeast fitness of at most 0.5.
In the case of U8A C24G A43G C49U, the yeast fitness is reported as at most 0.5.
Variant U7G U19A C30G C33U C61G has a yeast fitness of at most 0.5.
With U7G A70G the yeast fitness was 0.993.
For U7G A43G, the yeast fitness was 0.806.
U7G A43U showed a yeast fitness of 0.914.
Work on U7G G23C A45U G51C yielded a yeast fitness of at most 0.5.
U8A A15C A21G C27U C46U A70G showed a yeast fitness of at most 0.5.
U8A C31A showed a yeast fitness of 0.605.
Variant U8A C60A has a yeast fitness of at most 0.5.
Variant U8A C66G G68C has a yeast fitness of at most 0.5.
For U8A A14C C31A G41C C49A G56A A70C, the yeast fitness was 0.533.
For U8A A45G C61G C62U, the yeast fitness was at most 0.5.
U7C U32G G56U gave a yeast fitness of at most 0.5.
In the case of U7G A45C G51C U53C, the yeast fitness is reported as at most 0.5.
With U7G U8G C31U U35A U47C the yeast fitness was at most 0.5.
Variant U8A C29U G51C has a yeast fitness of 0.571.
U7G C27U C33U A57U showed a yeast fitness of at most 0.5.
U7G G12A U13C C33U C34U A42C G50A showed a yeast fitness of at most 0.5.
Variant U7G U54C has a yeast fitness of 0.905.
U8A C11U A37U U64A gave a yeast fitness of 0.545.
In the case of U7G A15U C62U C66A, the yeast fitness is reported as at most 0.5.
U8A C11U A20C showed a yeast fitness of at most 0.5.
In the case of U8A A14C C24U U26A U28G U54G, the yeast fitness is reported as at most 0.5.
U8A C22G C55G gave a yeast fitness of 0.651.
For U7C U16G U28A C49G A57C G67U, the yeast fitness was at most 0.5.
In the case of U7G A15C C24U A43G G51A U54C, the yeast fitness is reported as 0.634.
U7G G68C gave a yeast fitness of 0.895.
For U8A C34U C55U C66A, the yeast fitness was at most 0.5.
U7G A45C C49U gave a yeast fitness of 0.508.
U7C G56A gave a yeast fitness of 0.977.
Variant U7C G56C has a yeast fitness of 0.692.
With U8A A15U C27G A36G A70C the yeast fitness was at most 0.5.
For U7G G56A, the yeast fitness was 1.06.
For U8A A37G G41C A43U, the yeast fitness was at most 0.5.
U7G A20U C46G A57U A69C showed a yeast fitness of 0.623.
U7G C24A C46G U59C C62G showed a yeast fitness of at most 0.5.
Variant U8A A20G U26C A40C has a yeast fitness of 0.617.
With U7G C29U U47G the yeast fitness was at most 0.5.
U7G C11G C33G G56C C62G gave a yeast fitness of at most 0.5.
U7G A14U U19A C22U C61A U64A A69U gave a yeast fitness of 0.543.
U8A C29G A70G gave a yeast fitness of at most 0.5.
Variant U7G U59A has a yeast fitness of 0.754.
For U8A C29U C34U C49A G67A, the yeast fitness was at most 0.5.
For U7C U28C G41A A42C G50C A70G, the yeast fitness was 0.572.
Work on U7G G12A U13A yielded a yeast fitness of 0.565.
Work on U7G G25C G58C yielded a yeast fitness of 0.558.
In the case of U8A A36C U53C, the yeast fitness is reported as at most 0.5.
Work on U7G G10C yielded a yeast fitness of 0.709.
U7G A36U gave a yeast fitness of 0.777.
U7G G25A C49G showed a yeast fitness of 0.542.
Variant U8A C24G G41C A65G has a yeast fitness of at most 0.5.
With U8A A20C C31U the yeast fitness was at most 0.5.
Work on U7G A20U yielded a yeast fitness of 0.742.
U7G G12C G23C C29G C60A showed a yeast fitness of at most 0.5.
In the case of U7G C11U G12C C33U, the yeast fitness is reported as at most 0.5.
Work on U7C U19C U26C C34U G52A U59A G63C yielded a yeast fitness of at most 0.5.
With U7G C11U G12C C33U G63C G68U the yeast fitness was at most 0.5.
With U8A C29G A40G G63A the yeast fitness was at most 0.5.
U8A A15C A21G C27U C46U gave a yeast fitness of at most 0.5.
With U7G C61U A70G the yeast fitness was 0.669.
Work on U7C G51C A57U yielded a yeast fitness of at most 0.5.
Variant U7G A14C G63C has a yeast fitness of at most 0.5.
U8A A69U gave a yeast fitness of 0.719.
Variant U8A A69G has a yeast fitness of 0.604.
U8A A69C gave a yeast fitness of 0.915.
For U7G C46U, the yeast fitness was 0.987.
For U7G A14U U26A C61A, the yeast fitness was at most 0.5.
Work on U7G C24G A65U C66U yielded a yeast fitness of at most 0.5.
Variant U7C U19G G51A U59A C66A has a yeast fitness of at most 0.5.
Variant U7G C31G A36C has a yeast fitness of at most 0.5.
Work on U8A C46A G68C yielded a yeast fitness of at most 0.5.
Variant U7G C11G C34U G41A A65C C66U has a yeast fitness of at most 0.5.
In the case of U7G A14C C30G C66U, the yeast fitness is reported as at most 0.5.
Work on U8A A15C A20C U28C yielded a yeast fitness of at most 0.5.
Work on U8A C46U A57C yielded a yeast fitness of 0.635.
For U8A C11U U19C C46A C66U, the yeast fitness was 0.578.
With U8A A15U C22G C31U A57C U64A G68A the yeast fitness was at most 0.5.
With U7C U64C the yeast fitness was 0.88.
Work on U7G U47C yielded a yeast fitness of 0.845.
With U7G G48A G68U A70C the yeast fitness was 0.541.
U7G U28A gave a yeast fitness of 0.704.
In the case of U8A C29G A40G, the yeast fitness is reported as 0.639.
For U7G G9C G50C, the yeast fitness was 0.668.
U7G A69C showed a yeast fitness of 0.851.
Variant U7C U26C C49U has a yeast fitness of at most 0.5.
For U8A C11U C46U, the yeast fitness was at most 0.5.
U7G C61A showed a yeast fitness of 0.708.
In the case of U7G C24A C27A, the yeast fitness is reported as at most 0.5.
Variant U7G A14U C30A has a yeast fitness of at most 0.5.
U8A gave a yeast fitness of 0.741.
U8A C11U U47G G67A gave a yeast fitness of at most 0.5.
Work on U8A C31U A37G yielded a yeast fitness of at most 0.5.
Work on U7C U47C U54C C55G yielded a yeast fitness of at most 0.5.
Variant U7C U16C A21U C22A C49U G50C A69U has a yeast fitness of at most 0.5.
Variant U7G C30U G38A C60U has a yeast fitness of 0.582.
Variant U7G G48A C62U has a yeast fitness of 0.628.
U7G A21U C29A C55A A69U gave a yeast fitness of at most 0.5.
With U8A A15G C27A the yeast fitness was 0.549.
U7G A57U showed a yeast fitness of 0.599.
U7G C27A C29U A40U gave a yeast fitness of at most 0.5.
U7G C11G C34U G41A U64A gave a yeast fitness of at most 0.5.
U7G G9A C31G C33U A36G gave a yeast fitness of at most 0.5.
U7C G48C G67C gave a yeast fitness of at most 0.5.
U7C U16A U28A showed a yeast fitness of at most 0.5.
U8A C24U U47C gave a yeast fitness of 0.575.
In the case of U8A C29A U54C, the yeast fitness is reported as at most 0.5.
For U8A A14C C49G A70U, the yeast fitness was 0.515.
With U8A A42U U47C C55G the yeast fitness was at most 0.5.
Work on U8A C11U U47G yielded a yeast fitness of at most 0.5.
Variant U7G C55G G63A G68C has a yeast fitness of 0.525.
Variant U7G C11U G58A has a yeast fitness of 0.589.
Variant U7G U16G C61U has a yeast fitness of at most 0.5.
In the case of U8A C24A C30U C31U G48C, the yeast fitness is reported as 0.58.
Work on U7G C61U G68A yielded a yeast fitness of 0.533.
Work on U8A C24U U28C A40C G67C yielded a yeast fitness of at most 0.5.
Work on U8A C34G A37U A42U A57G yielded a yeast fitness of at most 0.5.
For U7G C22U G52A C55U, the yeast fitness was at most 0.5.
Work on U8A A21U C30U G48A G67C A69U yielded a yeast fitness of at most 0.5.
For U7G G10C G58A, the yeast fitness was at most 0.5.
With U8A C62U the yeast fitness was 0.7.
Variant U7G A21U A40G G67A has a yeast fitness of at most 0.5.
U8A A20U C34U A45C gave a yeast fitness of 0.567.
U7C G58C C66A showed a yeast fitness of 0.584.
Variant U8A A43U G52C C60A has a yeast fitness of at most 0.5.
Work on U8A C29U C33U U53A U59G yielded a yeast fitness of at most 0.5.
Work on U7G U19A C34U C66U yielded a yeast fitness of 0.588.
Variant U8A C24U A40U A42C A45U C61U has a yeast fitness of at most 0.5.
For U8A A57U, the yeast fitness was 0.502.
In the case of U7G G9A A20U C31G C34U G67U, the yeast fitness is reported as at most 0.5.
Variant U8A A43G A45C C49G has a yeast fitness of 0.58.
Variant U7G U26C A42U C46U has a yeast fitness of 0.581.
Variant U7G C55G G68C has a yeast fitness of 0.6.
Work on U7G A37U yielded a yeast fitness of 0.72.
Work on U7G A37G yielded a yeast fitness of 0.633.
With U7G A37C the yeast fitness was 0.757.
U7G A14G C22U G38A C55A gave a yeast fitness of 0.555.
Variant U8A C24A has a yeast fitness of 0.624.
Work on U8A C24G yielded a yeast fitness of at most 0.5.
U7C U19G C61G C62U gave a yeast fitness of 0.514.
In the case of U8A C24A U28C G56A, the yeast fitness is reported as 0.556.
Variant U7G C27G A40U G58C has a yeast fitness of at most 0.5.
For U8A C11U C61U C62U C66A, the yeast fitness was at most 0.5.
Work on U7C U53A G56C G63A yielded a yeast fitness of at most 0.5.
Work on U8A C11A A14G C24A C29A C34U C61G A65C yielded a yeast fitness of at most 0.5.
Variant U8A G9A C60G has a yeast fitness of at most 0.5.
U8A C22U A69C A70C showed a yeast fitness of 0.595.
Work on U7G A21U C29A C55A yielded a yeast fitness of 0.604.
In the case of U7G A15C U16A C33G A37C C49A C61U, the yeast fitness is reported as 0.525.
Work on U7G C33G G48C U64C yielded a yeast fitness of 0.531.
Variant U7G G63A G67C has a yeast fitness of at most 0.5.
U7G C34A C46G A65C gave a yeast fitness of 0.746.
